OX1R antag-1: antagonists of human orexin 1 receptor | 330,000 compounds, 0.43% hits | CHO/OX1R cells, Fluo-8 calcium fluorescence, orexin A | O43613 | AID 434989 | inhibition, % at 5 µM;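 active = inhibition above its plate's threshold, mean inhibition of all tested compounds on the plate plus 3 SD, cut at about 37% in these data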
Target sequence (O43613 whole entry, looked up): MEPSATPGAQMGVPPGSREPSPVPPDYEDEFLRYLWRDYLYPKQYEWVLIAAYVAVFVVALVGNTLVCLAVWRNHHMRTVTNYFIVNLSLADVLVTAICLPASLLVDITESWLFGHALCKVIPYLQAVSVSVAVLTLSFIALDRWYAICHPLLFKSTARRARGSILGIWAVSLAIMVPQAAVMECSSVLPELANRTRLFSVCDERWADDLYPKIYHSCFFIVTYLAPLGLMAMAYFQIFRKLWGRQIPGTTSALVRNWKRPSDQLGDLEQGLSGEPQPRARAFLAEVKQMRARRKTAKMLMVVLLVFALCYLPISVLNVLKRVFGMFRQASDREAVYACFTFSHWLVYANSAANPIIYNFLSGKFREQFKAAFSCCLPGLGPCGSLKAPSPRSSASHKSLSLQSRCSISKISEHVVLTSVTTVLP
CHO parental Ca: counter-screen: ATP calcium response change in parental CHO cells; parental CHO-K1, ATP-induced calcium, Fluo-8 fluorescence; inhibition, % at 5.6 µM; 330,000 compounds, 0.63% hits; AID 463079;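 active = inhibition above that plate's mean sample inhibition plus 3 SD, cut at about 26% in these data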
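Material: Parental CHO cells | Reagent: ATP | Compound dosing: Single nominal dose of 5.6 µM per compound | Detection: Intracellular calcium via Fluo-8 no-wash fluorescent dye | Read-out: % inhibition of ATP-induced calcium mobilization | Benchmarks: Low control ATP plus DMSO, high control DMSO only | Replicates: Singlicate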
TAAR1 antag: antagonists of human TAAR1; Q96RJ0; CHO RD-HGA16 TAAR1, Fluo-8 calcium fluorescence, antagonist; inhibition, % at 3 µM; 360,000 compounds, 1.5% hits; AID 624466;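 active = inhibition above a per-plate cutoff, the mean inhibition of test compounds on that plate plus 3 SD, cut at about 49% in these data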
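Test system: CHO RD-HGA16 cells bearing hTAAR1 | Reagent: β-PEA, EC80 | Compound dosing: 3 µM, single point | Schedule: Dye loading 75 min at 37 °C, then 30 min room temperature | Signal: Calcium fluorescence with Fluo-8 | Evaluation: Percent inhibition of PEA-evoked calcium signal, max/basal emission ratio | Control set: DMSO-only wells and EC80 β-PEA-stimulated wells | Repeats: Singlicate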
GPR7 antag: antagonists of human GPR7 (neuropeptides B/W receptor 1); P48145; GPR7-expressing cells, fluorescence antagonist assay; inhibition, % at 4.4 µM; 290,000 compounds, 1.1% hits; AID 1861; in the data active = inhibition above about 16%, passing the limit was not always enough;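 also: cells stimulated with the agonist NPW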
TAAR1 agonist: human TAAR1 agonism | Q96RJ0 | activation, % at 3 µM | CHO RD-HGA16 TAAR1, Fluo-8 calcium fluorescence; vehicle wells 0%, saturating PEA agonist 100% | AID 624467 | 360,000 compounds, 0.99% hits;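 active = activation above the mean activation of all test compounds in the run plus 3 SD, cut at about 38% in these data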
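test system = CHO RD-HGA16 cells carrying human TAAR1 plus Gα16 | schedule = 17-24 h seeding, 75 min 37 °C dye, 30 min RT | compound dosing = 3 µM single concentration | control set = DMSO and PEA EC100 | replicates = n 1 | signal = Fluo-8 fluorescence, 5 s baseline then 140 s kinetic read | measure = percent activation vs PEA EC100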
OX1R antag-2: blocks the human orexin 1 receptor; O43613; OX1R-expressing cells, FRET antagonist read-out; inhibition, % at 6.6 µM; 330,000 compounds, 1.8% hits; AID 485270; in the data active = inhibition mostly above about 38%, no sharp cut-off; inactive = mostly below about 40%
TAAR1 nonsel count: nonselective antagonism, TAAR1 counter-screen. shares compounds with TAAR1 antag. counterscreen cell line, calcium fluorescence, antagonist mode. inhibition, % at 3 µM. 2,400 compounds, 77% hits. AID 651780; in the data active = inhibition above about 22%;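 also: CHO-Ga16 host cells stimulated with ATP at an EC80 level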
TAAR1 ant conf: confirmation of human TAAR1 antagonists; 2,400 compounds, 40% hits; TAAR1-expressing cells, fluorescence antagonist read-out; shares compounds with TAAR1 antag; AID 651785; inhibition, % at 3 µM; in the data active = inhibition above about 49%;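 also: CHO-Ga16 host cells challenged with agonist PEA near its EC80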
Ga16 ag counter: counter-screen for TAAR1 antagonists: nonselective Ga16 agonists | activation, % at 3 µM | 2,400 compounds, 18% hits | Ga16-expressing cells, calcium fluorescence, agonist counterscreen | shares compounds with TAAR1 antag; in the data active = activation above about 12%
TAAR1 ag counter: counter-screen for human TAAR1 antagonists: TAAR1 agonists; activation, % at 3 µM; hTAAR1 cell line, fluorescence activation, agonist mode; shares compounds with TAAR1 antag; 2,400 compounds, 2% hits; in the data active = activation above about 37%;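 also: CHO cells stably expressing TAAR1 with calcium dye readout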
Numbers stand for hits; i = inactive; nt = no result shown. Shown are actives, neighbours in structure and some others; about 4.6% of the full set was active somewhere.

SMILES	OX1R antag-1	CHO parental Ca	TAAR1 antag	GPR7 antag	TAAR1 agonist	OX1R antag-2	TAAR1 nonsel count	TAAR1 ant conf	Ga16 ag counter	TAAR1 ag counter
O=C(Nc1ccc(C(=O)O)cc1)/C(=C\C=C\c1ccccc1)NC(=O)c1ccccc1Cl	i	i	58.2	i	i	i	22.6	i	i	i
O=[N+]([O-])c1cccnc1S(=O)(=O)c1ccccc1	i	i	i	i	i	i	nt	nt	nt	nt
COc1cc(C(=O)Nc2nc(-c3cccs3)cs2)cc(OC)c1OC	i	i	82.8	i	i	48.8	44.6	61.9	15.9	i
CC1CCN(C(=O)c2ccc(N(C)S(C)(=O)=O)cc2)CC1	i	i	107	i	i	i	i	i	i	i
CCOC(=O)C1OC1(c1ccccc1)c1ccccc1 (configuration not stated)	nt	nt	i	nt	i	nt	nt	nt	nt	nt
CC(C)NC(=O)C1(C)CSCC(=O)N1CCOc1ccccc1 (configuration not stated)	nt	nt	i	nt	i	nt	nt	nt	nt	nt
COc1ccc(C(O)c2ncc(-c3ccccc3)[nH]2)cc1F (configuration not stated)	nt	nt	i	nt	i	nt	nt	nt	nt	nt
CCOc1ccc(N(C(C)C(=O)N/N=C(\C)c2cccc(NC(=O)c3ccccc3)c2)S(C)(=O)=O)cc1 (configuration not stated)	i	i	54	i	i	i	29	i	i	i
COc1cccc2cc(-c3cc(=O)oc4ccc(O)cc34)oc12	i	i	50	i	i	i	i	i	i	i
COc1ccc(Cl)cc1Cn1c(C)c(C(=O)NCc2ccc3c(c2)OCCO3)sc1=O	nt	nt	56	nt	i	nt	23	i	i	i
O=c1c2ccccc2sc2ccc(C#CC3(O)CCCCC3)cc12	i	i	i	nt	i	i	nt	nt	nt	nt
Cc1nc(S(=O)(=O)Nc2ccccc2C(=O)NCC2CC2)cn1C	i	i	i	i	i	i	nt	nt	nt	nt
CCOCCCNC(=O)C(c1ccc(C)cc1)N(Cc1cccs1)C(=O)c1ccccn1 (configuration not stated)	i	i	61	i	i	i	30	55	12	i
O=C1NC(Cc2ccccc2)c2nc3ccc(Cl)cc3c(=O)n2-c2cc3ccccc3cc21 (configuration not stated)	nt	nt	i	nt	i	nt	nt	nt	nt	nt
Cc1ccccc1CN1CCN(C(=O)c2cc(-c3ccncc3)nc3ccccc23)CC1	i	i	71	i	i	i	35	i	i	i
CCN=C1SC(CC(=O)Nc2ccc(C(F)(F)F)cc2)C(=O)N1CC (configuration not stated)	i	i	77	i	i	i	38	65	13	i
Cc1ccc(NC(=O)COc2ccccc2)cc1S(=O)(=O)N1CCCCC1	nt	nt	i	nt	i	nt	nt	nt	nt	nt
O=C(Nc1ccc(N2CCN(C(=O)c3ccccc3)CC2)c(Cl)c1)c1ccco1	i	i	i	i	i	i	nt	nt	nt	nt
COc1ccc(S(=O)(=O)Cc2ccc(C(=O)N3CCN(c4ccc(Cl)cc4)CC3)o2)cc1	i	41	72	i	i	i	33	i	i	i
O=[N+]([O-])c1ccc(N/N=C/c2c[nH]c3ccccc23)cc1	i	47.0	89.4	i	i	i	35.7	62.7	17.6	i
O=C(COC(=O)c1c[nH]c2ccccc12)Nc1ccccc1	i	i	i	nt	i	i	nt	nt	nt	nt
Cc1cccc(C)c1NC(=O)C1c2ccccc2OCC(=O)N1C1CC1 (configuration not stated)	nt	nt	i	nt	i	nt	nt	nt	nt	nt
COc1ccc(Cl)cc1NC(=O)CN(C)C(=O)c1ccc2c(c1)CC(c1ccccc1)OC2=O (configuration not stated)	i	i	65	nt	i	i	33	53	12	i
Cc1ccc(S(=O)(=O)NC(CC(C)C)C(=O)Oc2ccc3c4c(c(=O)oc3c2)CCC4)cc1 (configuration not stated)	i	i	67	i	i	i	26	i	i	i
O=C(COC(=O)c1cc([N+](=O)[O-])ccc1N1CCOCC1)NCc1ccccc1	nt	nt	i	nt	i	nt	nt	nt	nt	nt
SMILES	OX1R antag-1	CHO parental Ca	TAAR1 antag	GPR7 antag	TAAR1 agonist	OX1R antag-2	TAAR1 nonsel count	TAAR1 ant conf	Ga16 ag counter	TAAR1 ag counter
COc1cccc(Nc2nc(-c3sc(NC(=O)c4ccco4)nc3C)cs2)c1	i	i	52	i	i	i	22	i	i	i
C[C@@H]1CNC(=O)c2c(C(=O)N[C@@H](Cc3c[nH]c4ccccc34)C(=O)OC(C)(C)C)ncn21	nt	nt	58	nt	i	nt	30	i	i	i
CCOc1ccc(C(C(=O)NCC2CCCO2)N(Cc2ccccc2)C(=O)c2snc(C(N)=O)c2N)cc1 (configuration not stated)	i	i	57	i	i	i	35	57	12	i
Cc1ccc(C)c(OCCC(=O)NNC(=O)c2ccccc2F)c1	i	i	i	nt	i	i	nt	nt	nt	nt
COc1ccc(S(=O)(=O)Cc2ccc(C(=O)N3CCN(c4cccc(C)c4)C(C)C3)o2)cc1 (configuration not stated)	i	i	59	i	i	i	31	i	i	i
CCc1ccccc1S(=O)(=O)Cc1ccc(C(=O)N2CCN(c3ccccn3)CC2)o1	i	i	51	i	i	i	25	i	i	i
COC(=O)c1ccc(Nc2ccc3nonc3c2[N+](=O)[O-])cc1	i	i	i	i	i	i	nt	nt	nt	nt
Cc1cccc(C(=O)N2c3ccccc3C(=O)OC2c2ccc3c(c2)OCO3)c1 (configuration not stated)	i	i	i	i	i	i	nt	nt	nt	nt
Cc1ccc(NC(=O)OCCN(C)C(=O)Nc2ccc(C)cc2C)c(C)c1	nt	nt	i	nt	i	nt	nt	nt	nt	nt
Cc1nn(Cc2ccc(F)cc2)c(C)c1NC(=O)c1cnn2c1NC(c1cccs1)CC2C(F)(F)F (configuration not stated)	i	i	i	i	i	i	nt	nt	nt	nt
N#Cc1cc(NC(=O)c2ccc(Cl)cc2)ccc1Sc1ccccc1	nt	nt	73.5	nt	i	nt	34.8	i	i	i
CCCNC(=S)Nc1ccc(Cl)cc1Cl	i	i	i	i	i	i	nt	nt	nt	nt
COc1cc(-c2[nH]nc3c2C(c2ccoc2)C(C#N)=C(N)O3)cc(OC)c1OC (configuration not stated)	i	i	74.3	i	i	i	33.5	56.8	i	i
